One molecule from ChEMBL document CHEMBL5154772, “Biological Investigation of a Water-Soluble Isoginkgetin-Phosphate Analogue, Targeting the Spliceosome with In Vivo Antitumor Activity” (J Med Chem, 2022) can be followed below.

Series [1] is described as follows: AUC(0 to t) in C57BL/6J mouse at 9.103 mg/kg, ip administered as single dose measured up to 24 hrs. The class given is ADME, organism-based. Also noted: time < 24 hrs, dose 9.103 mg/kg, route ip. The note with it: in vivo. In a few lines: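 Single intraperitoneal dose in male C57BL/6J mice (12 per route). Tail-vein blood was collected under sodium heparin for plasma, with 3 mice sampled at each pair of times: 0.083/2, 0.25/4, 0.5/8 and 1/24 h. F denotes bioavailability.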

Series [2] in a line: Plasma protein binding in human assessed as unbound fraction at 2 uM by rapid equilibrium dialysis based LC-MS/MS analysis. The class given is ADME, cell-free. In a few lines:
(§1)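 Binding was measured at 2 μM in triplicate by rapid equilibrium dialysis (8K MWCO). Quantification was by UPLC-MS/MS on a phenyl column in positive ESI MRM mode (m/z 727>567), with an ammonium formate pH 5 / 1,5-DMHA mobile phase at 50 °C. Both unbound fraction (fu) and % bound are reported.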
(In general: In equilibrium dialysis free small molecules cross a membrane that holds back macromolecules.)

The nature of series [3]: Tmax in Beagle dog at 26.76 mg/kg, iv administered as single dose measured up to 24 hrs. The class given is ADME, organism-based, Canis lupus familiaris. The note with it: in vivo. In a few lines:
(§2)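 Single intravenous dose. Mice were male C57BL/6J, 12 per route; tail-vein blood was collected under sodium heparin, with 3 mice sampled at each pair of times (0.083/2, 0.25/4, 0.5/8, 1/24 h). Dogs were male beagles (n=3); jugular blood was collected under K2 EDTA predose and at 0.083, 0.25, 0.5, 1, 2, 4, 6, 8 and 24 h. Plasma was prepared from the samples.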

The target of series [4] is Beta-1 adrenergic receptor (Homo sapiens) (UniProt P08588). The series can be described thus: Antagonist activity at ADRB1 (unknown origin) at 10 uM. The class given is functional. Also noted: scale not given: the % may be the effect or the level left. In a few lines:
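Single-concentration safety screen at 10 μM across a 47-target panel. GPCRs were run in antagonist mode and enzymes in inhibitor mode.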

Series [5] is described as follows: MRT(0 to t) in Beagle dog at 26.76 mg/kg, iv administered as single dose measured up to 24 hrs. The class given is ADME, organism-based, Canis lupus familiaris. The following applies: in vivo. The method in brief: as §2
A short description of series [6]: Toxicity in C57BL/6 mouse assessed as behavioral changes at 50 to 500 mg/kg, ip and measured upto 30 mins post administration. The class given is organism-based. The following applies: in vivo, 0.5 h, dose 50-500 mg/kg. In a few lines:
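Female C57BL/6 mice given one IP injection of 100 µL, at 50, 100, 250 or 500 mg/kg in sterile PBS, two mice per dose; PBS-injected controls. Behaviour checked right after and at 30 min. Body weight recorded every 2–3 days for 15 days, then liver, spleen and kidneys weighed.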

The nature of series [7]: Antitumour activity against mouse wild type MCA-205 cells implanted in C57BL/6 mouse assessed as tumor size by measuring cell killing at 5 mg/kg, IT administered starting from day 7 post inoculation and thrice a week for 2 weeks. The class given is functional. In a few lines:
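Female C57BL/6 mice (6 weeks old) given subcutaneous MCA205 WT fibrosarcoma in the right flank. From day 7 after inoculation, 5 mg/kg given intratumorally three times per week for two weeks; untreated controls. Tumour area recorded every 3–4 days until ethical endpoints, then tumour size at killing. Groups compared by one-way ANOVA.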

Series [8] in a line: Plasma protein binding in mouse at 2 uM by rapid equilibrium dialysis based LC-MS/MS analysis. The class given is ADME, cell-free. The note with it: read-out: PPB (converted). In a few lines:
as §1

The nature of series [9]: AUC(0 to t) in Beagle dog at 26.76 mg/kg, iv administered as single dose measured up to 24 hrs. The class given is ADME, organism-based, Canis lupus familiaris. Further details: dose 26.76 mg/kg, time < 24 hrs, route iv. The following applies: in vivo. The method in brief:
as §2

The nature of series [10]: AUC(0 to t) in C57BL/6J mouse at 0.711 mg/kg, iv administered as single dose measured up to 24 hrs. The class given is ADME, organism-based. Further details: dose 0.711 mg/kg, time < 24 hrs, route iv. The following applies: in vivo. The method in brief:
as §2

Chain of Beta-1 adrenergic receptor (Homo sapiens) (P08588 whole entry, looked up): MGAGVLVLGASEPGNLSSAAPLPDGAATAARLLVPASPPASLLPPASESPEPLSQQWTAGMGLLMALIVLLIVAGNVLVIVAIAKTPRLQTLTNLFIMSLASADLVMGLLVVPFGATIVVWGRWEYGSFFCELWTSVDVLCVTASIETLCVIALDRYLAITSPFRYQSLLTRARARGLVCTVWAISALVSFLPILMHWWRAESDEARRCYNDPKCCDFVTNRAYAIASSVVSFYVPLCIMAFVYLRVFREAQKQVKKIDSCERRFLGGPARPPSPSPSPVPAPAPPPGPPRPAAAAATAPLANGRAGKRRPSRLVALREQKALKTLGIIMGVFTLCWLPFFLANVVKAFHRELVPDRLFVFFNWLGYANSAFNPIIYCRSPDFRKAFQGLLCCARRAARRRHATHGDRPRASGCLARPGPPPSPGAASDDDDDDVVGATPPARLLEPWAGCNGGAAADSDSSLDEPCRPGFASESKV

The term AUC(0-t) denotes the area under the concentration-time curve up to a stated or last time point. By Tmax is commonly meant the time at which the peak concentration occurs. For orientation: MRT last means a mean duration of stay, worked out from the concentration-time curve. As for `COc1ccc(-c2cc(=O)c3c(O)cc(OP(=O)([O-])[O-])c(-c4cc(-c5cc(=O)c6c(O)cc(OP(=O)([O-])[O-])cc6o5)ccc4OC)c3o2)cc1.[Na+].[Na+].[Na+].[Na+]`, the AUC(0-t) at 24 h in series [1] was found to be 982 ng·h/mL; in [9], 655000 ng·h/mL; in [10] it was 88.8 ng·h/mL. Besides, the fraction unbound at 2 µM is 0.02 in series [2] and 0.019 in series [8]. Further, the Tmax in series [3] came out at 5 min. In addition, the Activity is 35% in [4], “Non-Toxic” in series [6] and 50% in series [7]. The same molecule registered an MRT last at 24 h in series [5] of 3.8 h.
